Measurements published in ChEMBL document CHEMBL1156768, “The structure-activity relationship of the antimalarial ozonide arterolane (OZ277)” (J Med Chem, 2010).
In brackets after ≈: the same amount, converted by molar mass.

Columns and labels:
[1] = tested on: Plasmodium berghei; assay: Antiplasmodial activity against Plasmodium berghei infected in NMRI mice (Mus musculus) assessed as reduction of parasitaemia level at 3 mg/kg, perorally daily once for 3 consecutive days measured after 4 days post-infection; format: functional; set-up: scale not given: the % may be the effect or the level left; details: route oral
Procedure, shortened: (§1)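 P. berghei-infected NMRI mice, in groups of five, were dosed orally at 3 mg/kg on days +1, +2 and +3 postinfection. Parasitemia reduction, survival time and cure were scored.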

[2] = tested on: Rattus norvegicus; assay: Lymphatic organ toxicity in Sprague-Dawley rat at 300 mg/kg, po daily once for 5 days; format: organism-based; set-up: dose 300 mg/kg, route oral; details: in vivo, 120 h
Procedure, shortened: (§2)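 Preliminary toxicology was run in male rats given daily oral doses for five days.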

[3] = tested on: Rattus norvegicus; assay: Neurotoxicity in Sprague-Dawley rat at 300 mg/kg, po daily once for 5 days; format: toxicity, organism-based; set-up: dose 300 mg/kg, route oral; details: in vivo, 120 h; procedure, shortened: as §2
[4] = tested on: Rattus norvegicus; assay: Liver toxicity in Sprague-Dawley rat at 300 mg/kg, po daily once for 5 days; format: organism-based; set-up: dose 300 mg/kg, route oral; details: in vivo, 120 h; procedure, shortened: as §2
[5] = tested on: Plasmodium berghei; assay: Antiplasmodial activity against Plasmodium berghei infected in NMRI mice (Mus musculus) assessed as mice (Mus musculus) survival days at 3 mg/kg, perorally daily once for 3 consecutive days measured after 4 days post-infection; format: functional; details: route oral; procedure, shortened: as §1
[6] = tested on: Rattus norvegicus; assay: Renal toxicity in Sprague-Dawley rat at 300 mg/kg, po daily once for 5 days; format: organism-based; set-up: dose 300 mg/kg, route oral; details: in vivo, 120 h; procedure, shortened: as §2
[7] = tested on: Plasmodium falciparum; assay: Antimalarial activity against chloroquine-sensitive Plasmodium falciparum NF54 infected in human A+ erythrocytes assessed as [3H]hypoxanthine incorporation by semi-automated micro dilution assay; format: functional, organism-based
[8] = tested on: Plasmodium falciparum; assay: Antimalarial activity against chloroquine-resistant Plasmodium falciparum K1 infected in human A+ erythrocytes assessed as [3H]hypoxanthine incorporation by semiautomated micro dilution assay; format: functional, organism-based
[9] = tested on: Plasmodium berghei; assay: Antiplasmodial activity against Plasmodium berghei infected in NMRI mice (Mus musculus) assessed as reduction of parasitaemia level at 10 mg/kg, perorally administered 1 day after post-infection measured after 3 days post-infection; format: functional; set-up: scale not given: the % may be the effect or the level left; details: route oral
Procedure, shortened: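 Groups of five NMRI mice infected with P. berghei received a single oral dose on day 1 postinfection. Read-out was percent reduction in parasitemia on day 3 postinfection. Individual measurements differed by less than 10%.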

[10] = Plasma clearance in Sprague-Dawley rat at 2.5 to 3.5 mg/kg, iv; format: ADME, organism-based; set-up: dose 2.5-3.5 mg/kg, route intravenous
Procedure, shortened: (§3)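 Rats received an IV infusion over 5-10 min through a jugular cannula at 2.5-3.5 mg/kg, in DMSO/aqueous buffer or propylene glycol/ethanol/water. Oral gavage used aqueous suspensions in HPMC or CMC with 0.4% Tween 80 and 0.5% benzyl alcohol. Carotid blood was sampled, and plasma was acetonitrile-precipitated and measured by LC/MS against plasma calibration standards. Values are averages of 2-3 determinations.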

[11] = Volume of distribution in Sprague-Dawley rat at 2.5 to 3.5 mg/kg, iv; format: ADME, organism-based; set-up: dose 2.5-3.5 mg/kg, route intravenous; details: in vivo; procedure, shortened: as §3
[12] = Oral bioavailability in Sprague-Dawley rat; format: ADME, organism-based; details: in vivo; procedure, shortened: as §3
[13] = Half life in Sprague-Dawley rat at 2.5 to 3.5 mg/kg, iv; format: ADME, organism-based; set-up: dose 2.5-3.5 mg/kg, route intravenous; details: in vivo; procedure, shortened: as §3
[14] = biological target: Cytochrome P450 2C9 (Homo sapiens, UniProt P11712); assay: Inhibition of human CYP2C9 up to 50 uM; format: ADME
[15] = biological target: Cytochrome P450 2D6 (Homo sapiens, UniProt P10635); assay: Inhibition of human CYP2D6 up to 50 uM; format: ADME
[16] = Blood clearance in Sprague-Dawley rat at 2.5 to 3.5 mg/kg, iv; format: ADME, organism-based; set-up: dose 2.5-3.5 mg/kg, route intravenous; details: whole blood; procedure, shortened: as §3
[17] = tested on: Plasmodium berghei; assay: Antiplasmodial activity against Plasmodium berghei infected in NMRI mice (Mus musculus) assessed as curing of parasitaemia at 3 mg/kg, perorally daily once for 3 consecutive days measured after 30 days post-infection; format: functional; details: route oral; procedure, shortened: as §1
[18] = biological target: Cytochrome P450 3A4 (Homo sapiens, UniProt P08684); assay: Inhibition of human CYP3A4 up to 50 uM; format: ADME
Cytochrome P450 3A4, sequence (P08684 whole entry): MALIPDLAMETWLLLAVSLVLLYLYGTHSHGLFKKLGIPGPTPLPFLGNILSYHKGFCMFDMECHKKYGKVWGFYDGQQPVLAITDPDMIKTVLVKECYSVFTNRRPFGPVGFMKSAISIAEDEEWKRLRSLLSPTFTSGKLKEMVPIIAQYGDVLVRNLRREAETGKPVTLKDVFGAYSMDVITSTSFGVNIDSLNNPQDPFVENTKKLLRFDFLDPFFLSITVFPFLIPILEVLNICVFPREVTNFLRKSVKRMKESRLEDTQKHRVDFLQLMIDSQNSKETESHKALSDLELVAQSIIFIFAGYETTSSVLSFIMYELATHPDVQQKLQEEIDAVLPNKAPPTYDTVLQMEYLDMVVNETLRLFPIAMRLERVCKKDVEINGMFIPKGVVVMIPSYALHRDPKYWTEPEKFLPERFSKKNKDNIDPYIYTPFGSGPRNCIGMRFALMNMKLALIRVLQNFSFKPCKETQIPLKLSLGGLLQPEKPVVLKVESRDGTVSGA

Cytochrome P450 2C9, sequence (P11712 whole entry): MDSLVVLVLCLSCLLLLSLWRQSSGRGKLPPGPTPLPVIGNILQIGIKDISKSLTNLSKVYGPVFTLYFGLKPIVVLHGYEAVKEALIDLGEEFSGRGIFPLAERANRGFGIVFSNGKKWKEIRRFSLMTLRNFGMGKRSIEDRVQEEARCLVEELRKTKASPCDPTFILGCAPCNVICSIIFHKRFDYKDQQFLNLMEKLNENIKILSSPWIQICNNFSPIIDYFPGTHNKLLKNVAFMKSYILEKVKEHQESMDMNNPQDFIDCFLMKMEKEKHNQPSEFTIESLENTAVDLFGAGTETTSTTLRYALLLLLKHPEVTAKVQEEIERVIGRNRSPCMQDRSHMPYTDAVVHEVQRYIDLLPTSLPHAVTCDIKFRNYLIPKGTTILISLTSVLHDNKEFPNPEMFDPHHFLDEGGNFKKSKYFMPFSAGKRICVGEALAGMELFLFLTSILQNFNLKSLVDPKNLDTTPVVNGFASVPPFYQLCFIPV
Cytochrome P450 2D6, sequence (P10635 whole entry): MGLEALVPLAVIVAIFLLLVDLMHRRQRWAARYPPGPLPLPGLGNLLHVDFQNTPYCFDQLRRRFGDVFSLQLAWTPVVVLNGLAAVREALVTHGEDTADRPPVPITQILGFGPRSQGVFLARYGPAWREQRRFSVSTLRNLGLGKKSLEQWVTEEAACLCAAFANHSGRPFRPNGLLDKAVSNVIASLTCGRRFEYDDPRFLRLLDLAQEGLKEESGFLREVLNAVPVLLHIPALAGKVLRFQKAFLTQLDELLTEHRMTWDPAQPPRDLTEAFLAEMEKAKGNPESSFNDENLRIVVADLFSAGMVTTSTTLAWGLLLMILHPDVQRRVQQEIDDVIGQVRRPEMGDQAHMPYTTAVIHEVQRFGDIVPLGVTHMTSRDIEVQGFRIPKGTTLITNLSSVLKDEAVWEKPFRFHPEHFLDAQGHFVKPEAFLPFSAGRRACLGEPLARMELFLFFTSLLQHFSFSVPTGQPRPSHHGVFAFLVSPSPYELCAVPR

SMILES	IC50 [7]	IC50 [8]	Activity [9]	also measured
C[C@H]1[C@H](OC(=O)CCC(=O)O)O[C@@H]2O[C@@]3(C)CC[C@H]4[C@H](C)CC[C@@H]1[C@@]24OO3 [ARTESUNATE]	–	–	–	Activity [1]: 70%; Activity [2]: Non-toxic; Activity [3]: Non-toxic; Activity [4]: Non-toxic; Survival [5]: 9.2 days; Activity [6]: Non-toxic
O=C(C[C@H]1CC[C@]2(CC1)OO[C@]1(O2)C2CC3CC(C2)CC1C3)N1CCCCC1	1.6 ng/mL (≈ 4.11 nM)	1.6 ng/mL (≈ 4.11 nM)	–	–
CC(C)(N)CNC(=O)NC[C@H]1CC[C@]2(CC1)OO[C@]1(O2)C2CC3CC(C2)CC1C3.Cc1ccc(S(=O)(=O)O)cc1	3.5 ng/mL	3.2 ng/mL	97%	–
CS(=O)(=O)N1CCN(C(=O)C[C@H]2CC[C@]3(CC2)OO[C@]2(O3)C3CC4CC(C3)CC2C4)CC1	–	–	<40%	–
NC(=O)C[C@H]1CC[C@]2(CC1)OO[C@]1(O2)C2CC3CC(C2)CC1C3	1.1 ng/mL (≈ 3.42 nM)	0.91 ng/mL (≈ 2.83 nM)	97%	–
C[C@H]1[C@@H](O)O[C@@H]2O[C@@]3(C)CC[C@H]4[C@H](C)CC[C@@H]1[C@@]24OO3 [ARTENIMOL]	–	–	–	clearance [10]: 72 mL/min/kg; Vd [11]: 3 L/kg
O=C(C[C@H]1CC[C@]2(CC1)OO[C@]1(O2)C2CC3CC(C2)CC1C3)N1CCOCC1	3 ng/mL (≈ 7.66 nM)	1.7 ng/mL (≈ 4.34 nM)	99.8%	–
CC(C)(N)CNC(=O)C[C@H]1CC[C@@]2(CC1)OO[C@@]1(O2)C2CC3CC(C2)CC1C3.Cc1ccc(S(=O)(=O)O)cc1	1.5 ng/mL	1.7 ng/mL	96%	bioavailability [12]: 15%; clearance [10]: 298 mL/min/kg; half-life [13]: 0.617 h; Vd [11]: 16 L/kg
CC(C)(N)Cn1nnnc1C[C@H]1CC[C@]2(CC1)OO[C@]1(O2)C2CC3CC(C2)CC1C3	1.5 ng/mL (≈ 3.59 nM)	2.3 ng/mL (≈ 5.51 nM)	98%	–
OC(c1cc(C(F)(F)F)nc2c(C(F)(F)F)cccc12)C1CCCCN1 (stereo not given) [MEFLOQUINE]	–	–	–	Activity [1]: 99%; Survival [5]: 15.8 days
Cc1ccc(S(=O)(=O)O)cc1.NCCNC(=O)C[C@H]1CC[C@]2(CC1)OO[C@]1(O2)C2CC3CC(C2)CC1C3	–	–	99.9%	–
NC(=O)C1CCN(C(=O)C[C@H]2CC[C@]3(CC2)OO[C@]2(O3)C3CC4CC(C3)CC2C4)CC1	1.7 ng/mL (≈ 3.93 nM)	–	86%	–
Cc1ccc(S(=O)(=O)O)cc1.NC1CCN(C(=O)C[C@H]2CC[C@]3(CC2)OO[C@]2(O3)C3CC4CC(C3)CC2C4)CC1	0.39 ng/mL	–	>99.9%	Activity [14]: Not Active; Activity [1]: >99.9%; Activity [2]: Non-toxic; bioavailability [12]: 78%; Activity [3]: Non-toxic; Activity [4]: Non-toxic; clearance [10]: 157 mL/min/kg; Survival [5]: 27 days; half-life [13]: 1.38 h; Activity [15]: Not Active; clearance [16]: 39.1 mL/min/kg; Vd [11]: 19 L/kg; Activity [6]: Non-toxic; Activity [17]: 60%; Activity [18]: Not Active
Cc1ccc(S(=O)(=O)O)cc1.N[C@H]1CC[C@H](NC(=O)C[C@H]2CC[C@]3(CC2)OO[C@]2(O3)C3CC4CC(C3)CC2C4)CC1	–	–	>99.9%	Activity [1]: >99.9%; Survival [5]: 22 days; Activity [17]: 0%
O=C1CN(C(=O)C[C@H]2CC[C@]3(CC2)OO[C@]2(O3)C3CC4CC(C3)CC2C4)CCN1	0.89 ng/mL (≈ 2.2 nM)	0.6 ng/mL (≈ 1.48 nM)	99.2%	–
O=CN1CCN(C(=O)C[C@H]2CC[C@]3(CC2)OO[C@]2(O3)C3CC4CC(C3)CC2C4)CC1	0.63 ng/mL (≈ 1.51 nM)	0.39 ng/mL (≈ 0.932 nM)	99.8%	–
CC(C)(N)CNC(=O)[C@H]1CC[C@]2(CC1)OO[C@]1(O2)C2CC3CC(C2)CC1C3.Cc1ccc(S(=O)(=O)O)cc1	0.25 ng/mL	0.66 ng/mL	96%	–
